# Screens as filed in PubChem.
# MEKK2 WT-MEK5 = raises or lowers MEK5 binding to wildtype human MEKK2 PB1 domain; binding response (% of control), % at 10 µM; Q9Y2U5; 290,000 tested, 1.1% active; bead flow cytometry, Alexa488-MEK5 binding to MEKK2 WT; actives lie on both sides; in the data active = binding response below about 67% or above about 130%
# PREPL inh = inhibitors of human prolyl oligopeptidase-like enzyme PREPL; Q4J6C6; recombinant PREPL, fluorescence polarization activity-based probe; inhibition, % at 5.96 µM; 320,000 tested, 0.68% active;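 note: 0% = enzyme with DMSO and 100% = wells lacking enzyme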
# Apaf1 inhib = human Apaf-1 inhibition. O14727. reconstituted apoptosome caspase-3 activity, DEVD-Rh110 fluorescence. inhibition, % at 20 µM. 330,000 tested, 0.71% active; active = inhibition of at least 40% at 20 µM;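 note: plate controls were DMSO wells for no effect and DEVD-CHO caspase inhibitor wells for full effect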
#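 Assay system: Apoptosome proteins | Medium: pH 7.5 Hepes buffer with CHAPS, BSA, DTT | Also added: Cytochrome c and DEVD-Rh110 substrate | Times: 30 min plus 50 min, RT | Detection: Rhodamine 110 fluorescence at Ex 480/Em 540 nm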
# MEKK3 PB1 HTS = MEKK3-MEK5 PB1 interaction, increase or decrease | bead-based flow cytometry, Alexa488-MEK5 binding to MEKK3; actives lie on both sides; 0 = blocked by unlabeled MEK5, 100 = vehicle | binding response (% of control), % at 10 µM | AID 1529 | 290,000 tested, 1.4% active;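 active = binding response more than 3 SD above or below the average of its plate-row segment, actives on both sides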;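 note: Alexa488 bead fluorescence after subtracting the streptavidin-only scavenger bead signal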
# MEKK2 mut-MEK5 = signal of MEK5 binding to mutant human MEKK2 PB1 domain | percent response, % at 10 µM | bead flow cytometry, Alexa488-MEK5 binding to MEKK2 mutant | 290,000 tested, 0.35% active; in the data active = percent response above about 24%, passing the limit was not always enough
# UBC13 inh = blocks human UBC13 polyubiquitin chain formation; TR-FRET; inhibition, % at 20 µM; 330,000 tested, 0.47% active; AID 485273; in the data active = inhibition above about 45%, passing the limit was not always enough
# Target sequence (P61088 whole entry, looked up): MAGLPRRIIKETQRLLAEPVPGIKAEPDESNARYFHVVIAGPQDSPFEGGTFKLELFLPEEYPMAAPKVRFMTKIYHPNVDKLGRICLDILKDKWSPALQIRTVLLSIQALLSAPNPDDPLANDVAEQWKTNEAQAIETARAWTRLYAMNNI
# PREPL inh cf = confirmation of human PREPL enzyme inhibitors; shares compounds with PREPL inh; recombinant PREPL, fluorescence polarization activity probe; inhibition, % at 5.96 µM; 2,000 tested, 67% active;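 note: 0% = protein with DMSO and 100% = wells lacking protein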
# Apaf-1 inh conf2 = Apaf-1 inhibition, single-dose confirmed | reconstituted apoptosome, caspase-3 DEVD-Rh110 fluorescence | inhibition, % at 20 µM | shares compounds with Apaf1 inhib | AID 504614 | 1,800 tested, 25% active;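 active = mean inhibition of at least 40% at 20 µM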;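 note: plate controls were DMSO wells for no effect and DEVD-CHO caspase inhibitor control wells for full effect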
# Rh110 quench = counter-screen for Apaf-1 inhibitors: fluorescence interference. 1,800 tested, under 10 active. shares compounds with Apaf1 inhib. activation (fluorescence interference), % at 20 µM. AID 504615. Rh110 fluorescence interference, quenched caspase reaction;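 active = signal rise of 40% or more at 20 µM, treated as a fluorescence artifact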
# Fluor interf inh = shows fluorescence interference in the Apaf-1 inhibitor assay format; AID 588538; shares compounds with Apaf1 inhib; 460 tested, under 10 active; IC50, µM; fluorescence interference counterscreen, Apaf-1 assay format; call rule not given here
# Starred values were filed as active, the others as inactive; / = no result given. Only some compounds are listed: those with a hit (about 3.1% of all), similar ones and a draw of the others. Cut-off read from the data, not from the text of the source, unless noted: active = inhibition above about 43%; inactive = the rest.
SMILES,MEKK2 WT-MEK5,PREPL inh,Apaf1 inhib,MEKK3 PB1 HTS,MEKK2 mut-MEK5,UBC13 inh,PREPL inh cf,others
C=C[C@@H]1C[C@@]1(C)[C@@H](NP(=O)(c1ccccc1)c1ccccc1)c1ccccc1,92,48*,12,89,-5,10,48*,
Cc1[nH]c2ccccc2c1CCCNC1CCCCC1,103,45*,-20,87,0,13,34,
COc1ccc2c(c1)c(CCN)c(C)n2Cc1ccccc1,106,45*,13,100,-1,15,42,
COC(=O)C1=C(c2ccc(F)cc2OCc2ccccc2)C[C@@H]2CC[C@H]1N2C(=O)N1CCC(O)CC1,/,13,1,/,/,12,/,
C[n+]1c(-c2ccccc2)c2cc(N)ccc2c2ccc(N)cc21,104,142*,98*,89,10,-186,124*,Apaf-1 inh conf2=80*;Rh110 quench=2;Fluor interf inh=>100
ClCC(Br)CBr (centres undefined),/,14,-6,/,/,7,/,
COc1cc2c3cc1Oc1c(OC)c(OC)cc4c1[C@H](Cc1ccc(cc1)Oc1cc(ccc1O)C[C@H]3N(C)CC2)N(C)CC4,/,36,8,/,/,24,/,
CC(C)Nc1ccc(Nc2ccccc2)cc1,/,77*,18,/,/,3,55*,
Cc1ccc(CN2CCSc3ccc(C(=O)N4CCC5(CC4)OCCO5)cc32)cc1,99,82*,19,99,3,15,74*,
CCC/C=N/O,/,10,2,/,/,-2,/,
COC(=O)C1=C(c2cccc(OCc3ccccc3)c2)C[C@@H]2CC[C@H]1N2C(=O)NC1CCN(Cc2ccccc2)CC1,/,51*,48*,/,/,36,44*,Apaf-1 inh conf2=11;Rh110 quench=4
CCCCCC[N+](=O)[O-],/,1,-6,/,/,4,/,
CN1CCc2cc3c(c4c2C1Cc1ccccc1-4)OCO3 (centres undefined),106,46*,91*,94,10,-118,40,Apaf-1 inh conf2=67*;Rh110 quench=9;Fluor interf inh=>100
C=CCC1(Nc2ccccc2)CC(C)N(C)CC1C (centres undefined),94,16,-8,93,-13,4,/,
CC1=NCCc2c1[nH]c1ccccc21,108,57*,27,93,24,8,27,
O=C(c1ccc2c(c1)N(Cc1ccc(F)cc1)CCS2)N1CCC2(CC1)OCCO2,99,67*,15,101,-2,18,63*,
Cc1ccc(CN2CCN(CC(=O)N3CCC4(CC3)OCCO4)C2=O)cc1,101,7,4,101,6,-8,/,
Cc1ccc(NP(=O)(Oc2ccccc2F)Oc2ccccc2F)cc1,97,6,4,101,2,6,/,
CC(C)CN1CCN(Cc2c(F)cccc2Cl)CC1CCO (centres undefined),99,1,-15,102,-4,-10,/,
NCCCCCC(=O)OC1N=C(c2ccccc2Cl)c2cc(Br)ccc2NC1=O (centres undefined),110,59*,0,98,6,22,46*,
COc1cc(OC)c(OC)cc1CNCCc1cccc(F)c1,103,13,-4,104,10,4,/,
